{
  "source": "ChEMBL document CHEMBL1926673",
  "about": "“Synthesis, molecular docking study and antitumor activity of novel 2-phenylindole derivatives” (Eur J Med Chem, 2012)",
  "key": {"MCF7": {"tested_on": "MCF7", "test": "Cytotoxicity against human MCF7 cells after 48 hrs by SRB assay", "assay_type": "functional, cell-based", "conditions": "MCF7, 48 h", "method_in_brief": "(§1)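 Cells seeded at 10⁴ per well and allowed to attach for 24 h, then exposed to compounds at 0, 1, 2.5 and 10 (four levels), triplicate wells per dose, for 48 h at 37 C in 5% CO₂. Cells were then fixed, washed and stained with sulforhodamine B. Excess dye was removed with acetic acid, and bound dye was recovered in Tris EDTA buffer. Results are given as IC₅₀.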"}, "MDA-MB-231": {"tested_on": "MDA-MB-231", "test": "Cytotoxicity against human MDA-MB-231 cells after 48 hrs by SRB assay", "assay_type": "functional, cell-based", "conditions": "MDA-MB-231, 48 h", "method_in_brief": "as §1"}},
  "data": [
    {"smiles": "N#CC(C#N)=Cc1c(-c2ccc(O)cc2)[nH]c2ccccc12", "values": [
      {"measurement": "IC50", "setting": "MCF7", "result": 87.7, "unit": "nM"}
    ]},
    {"smiles": "O=C(COc1ccc(-c2cc3ccccc3[nH]2)cc1)N1CCCC1", "values": [
      {"measurement": "IC50", "setting": "MCF7", "result": 14.8, "unit": "nM"},
      {"measurement": "IC50", "setting": "MDA-MB-231", "result": 42.2, "unit": "nM"}
    ]},
    {"smiles": "COC(=O)COc1ccc(-c2cc3ccccc3[nH]2)cc1", "values": [
      {"measurement": "IC50", "setting": "MCF7", "result": 35, "unit": "nM"}
    ]},
    {"smiles": "O=C(COc1ccc(-c2cc3ccccc3[nH]2)cc1)NCCO", "values": [
      {"measurement": "IC50", "setting": "MCF7", "result": 96.8, "unit": "nM"}
    ]},
    {"smiles": "O=C(COc1ccc(-c2cc3ccccc3[nH]2)cc1)N(CCO)CCO", "values": [
      {"measurement": "IC50", "setting": "MCF7", "result": 27.5, "unit": "nM"}
    ]},
    {"smiles": "NC(=S)NNC(=O)COc1ccc(-c2cc3ccccc3[nH]2)cc1", "values": [
      {"measurement": "IC50", "setting": "MCF7", "result": 44.7, "unit": "nM"}
    ]},
    {"smiles": "Cc1cc(NS(=O)(=O)c2ccc(NC(=O)COc3ccc(-c4cc5ccccc5[nH]4)cc3)cc2)no1", "values": [
      {"measurement": "IC50", "setting": "MCF7", "result": 17.5, "unit": "nM"},
      {"measurement": "IC50", "setting": "MDA-MB-231", "result": 9.56, "unit": "nM"}
    ]},
    {"smiles": "O=C(N/N=C/c1c(-c2ccc(O)cc2)[nH]c2ccccc12)c1ccc(Cl)cc1", "values": [
      {"measurement": "IC50", "setting": "MCF7", "result": 3.8, "unit": "nM"},
      {"measurement": "IC50", "setting": "MDA-MB-231", "result": 37.2, "unit": "nM"}
    ]},
    {"smiles": "Nc1ccc(C(=O)N/N=C/c2c(-c3ccc(O)cc3)[nH]c3ccccc23)cc1", "values": [
      {"measurement": "IC50", "setting": "MCF7", "result": 3.7, "unit": "nM"},
      {"measurement": "IC50", "setting": "MDA-MB-231", "result": 37.8, "unit": "nM"}
    ]},
    {"smiles": "Oc1ccc(-c2[nH]c3ccccc3c2/C=N/Nc2ccccc2)cc1", "values": [
      {"measurement": "IC50", "setting": "MCF7", "result": 6.7, "unit": "nM"},
      {"measurement": "IC50", "setting": "MDA-MB-231", "result": 25.1, "unit": "nM"}
    ]},
    {"smiles": "O=C1NC(=S)NC(=O)C1=Cc1c(-c2ccc(O)cc2)[nH]c2ccccc12", "values": [
      {"measurement": "IC50", "setting": "MCF7", "result": 55.1, "unit": "nM"}
    ]},
    {"smiles": "O=C(COc1ccc(-c2cc3ccccc3[nH]2)cc1)Nc1cnccn1", "values": [
      {"measurement": "IC50", "setting": "MCF7", "result": 36.3, "unit": "nM"}
    ]},
    {"smiles": "NC(=S)N/N=C/c1c(-c2ccc(O)cc2)[nH]c2ccccc12", "values": [
      {"measurement": "IC50", "setting": "MCF7", "result": 32, "unit": "nM"}
    ]},
    {"smiles": "NNC(=O)COc1ccc(-c2cc3ccccc3[nH]2)cc1", "values": [
      {"measurement": "IC50", "setting": "MCF7", "result": 20, "unit": "nM"}
    ]},
    {"smiles": "O=C(N/N=C/c1c(-c2ccc(O)cc2)[nH]c2ccccc12)c1ccccc1", "values": [
      {"measurement": "IC50", "setting": "MCF7", "result": 18.7, "unit": "nM"},
      {"measurement": "IC50", "setting": "MDA-MB-231", "result": 28.2, "unit": "nM"}
    ]},
    {"smiles": "CC(=O)NNC(=O)COc1ccc(-c2cc3ccccc3[nH]2)cc1", "values": [
      {"measurement": "IC50", "setting": "MCF7", "result": 92.9, "unit": "nM"}
    ]},
    {"smiles": "CCOC(=O)COc1ccc(-c2cc3ccccc3[nH]2)cc1", "values": [
      {"measurement": "IC50", "setting": "MCF7", "result": 102, "unit": "nM"}
    ]},
    {"smiles": "Oc1ccc(-c2[nH]c3ccccc3c2-c2nc3ccccc3o2)cc1", "values": [
      {"measurement": "IC50", "setting": "MCF7", "result": 17.5, "unit": "nM"},
      {"measurement": "IC50", "setting": "MDA-MB-231", "result": 15.3, "unit": "nM"}
    ]},
    {"smiles": "Cc1cc(C)n(C(=O)COc2ccc(-c3cc4ccccc4[nH]3)cc2)n1", "values": [
      {"measurement": "IC50", "setting": "MCF7", "result": 43.2, "unit": "nM"}
    ]},
    {"smiles": "c1ccc(-c2nnc(COc3ccc(-c4cc5ccccc5[nH]4)cc3)o2)cc1", "values": [
      {"measurement": "IC50", "setting": "MCF7", "result": 13.7, "unit": "nM"},
      {"measurement": "IC50", "setting": "MDA-MB-231", "result": 18.3, "unit": "nM"}
    ]},
    {"smiles": "NC(=O)COc1ccc(-c2cc3ccccc3[nH]2)cc1", "values": [
      {"measurement": "IC50", "setting": "MCF7", "result": 37.6, "unit": "nM"}
    ]},
    {"smiles": "COc1ccc2nc(-c3nnc(COc4ccc(-c5cc6ccccc6[nH]5)cc4)o3)ccc2c1", "values": [
      {"measurement": "IC50", "setting": "MCF7", "result": 22.1, "unit": "nM"}
    ]},
    {"smiles": "COC(=O)Oc1ccc(-c2cc3ccccc3[nH]2)cc1", "values": [
      {"measurement": "IC50", "setting": "MCF7", "result": 93.6, "unit": "nM"}
    ]},
    {"smiles": "Oc1ccc(-c2[nH]c3ccccc3c2/C=N/Nc2ccccc2Cl)cc1", "values": [
      {"measurement": "IC50", "setting": "MCF7", "result": 5.7, "unit": "nM"},
      {"measurement": "IC50", "setting": "MDA-MB-231", "result": 31.6, "unit": "nM"}
    ]},
    {"smiles": "Oc1ccc(-c2[nH]c3ccccc3c2-c2ncc[nH]2)cc1", "values": [
      {"measurement": "IC50", "setting": "MCF7", "result": 28.4, "unit": "nM"}
    ]},
    {"smiles": "CC(=O)N/N=C/c1c(-c2ccc(O)cc2)[nH]c2ccccc12", "values": [
      {"measurement": "IC50", "setting": "MCF7", "result": 32.3, "unit": "nM"}
    ]},
    {"smiles": "Cc1cc(-c2ccccc2)nn1C(=O)COc1ccc(-c2cc3ccccc3[nH]2)cc1", "values": [
      {"measurement": "IC50", "setting": "MCF7", "result": 48.9, "unit": "nM"}
    ]},
    {"smiles": "Nc1ccc(-c2nnc(COc3ccc(-c4cc5ccccc5[nH]4)cc3)o2)cc1", "values": [
      {"measurement": "IC50", "setting": "MCF7", "result": 48, "unit": "nM"}
    ]},
    {"smiles": "CN(C)C(=O)COc1ccc(-c2cc3ccccc3[nH]2)cc1", "values": [
      {"measurement": "IC50", "setting": "MCF7", "result": 34.3, "unit": "nM"}
    ]},
    {"smiles": "O=C(COc1ccc(-c2cc3ccccc3[nH]2)cc1)Nc1ccc(S(=O)(=O)Nc2nccs2)cc1", "values": [
      {"measurement": "IC50", "setting": "MCF7", "result": 7.4, "unit": "nM"},
      {"measurement": "IC50", "setting": "MDA-MB-231", "result": 29, "unit": "nM"}
    ]},
    {"smiles": "Nc1ccccc1-c1nnc(COc2ccc(-c3cc4ccccc4[nH]3)cc2)o1", "values": [
      {"measurement": "IC50", "setting": "MCF7", "result": 26, "unit": "nM"}
    ]},
    {"smiles": "O=C(COc1ccc(-c2cc3ccccc3[nH]2)cc1)Nc1ccncc1", "values": [
      {"measurement": "IC50", "setting": "MCF7", "result": 21.1, "unit": "nM"}
    ]},
    {"smiles": "O/N=C/c1c(-c2ccc(O)cc2)[nH]c2ccccc12", "values": [
      {"measurement": "IC50", "setting": "MCF7", "result": 27.6, "unit": "nM"}
    ]},
    {"smiles": "Oc1ccccc1-c1nnc(COc2ccc(-c3cc4ccccc4[nH]3)cc2)o1", "values": [
      {"measurement": "IC50", "setting": "MCF7", "result": 39, "unit": "nM"}
    ]},
    {"smiles": "O=C(N/N=C/c1c(-c2ccc(O)cc2)[nH]c2ccccc12)c1ccc([N+](=O)[O-])cc1", "values": [
      {"measurement": "IC50", "setting": "MCF7", "result": 1.6, "unit": "nM"},
      {"measurement": "IC50", "setting": "MDA-MB-231", "result": 32.5, "unit": "nM"}
    ]},
    {"smiles": "Oc1ccc(-c2[nH]c3ccccc3c2-c2nc3ccccc3[nH]2)cc1", "values": [
      {"measurement": "IC50", "setting": "MCF7", "result": 23.5, "unit": "nM"}
    ]},
    {"smiles": "Nc1ccccc1C(=O)N/N=C/c1c(-c2ccc(O)cc2)[nH]c2ccccc12", "values": [
      {"measurement": "IC50", "setting": "MCF7", "result": 17.9, "unit": "nM"},
      {"measurement": "IC50", "setting": "MDA-MB-231", "result": 29.7, "unit": "nM"}
    ]},
    {"smiles": "Oc1ccc(-c2cc3ccccc3[nH]2)cc1", "values": [
      {"measurement": "IC50", "setting": "MCF7", "result": 71.8, "unit": "nM"}
    ]},
    {"smiles": "CC1=NN(C(=O)COc2ccc(-c3cc4ccccc4[nH]3)cc2)C(=O)C1", "values": [
      {"measurement": "IC50", "setting": "MCF7", "result": 31.8, "unit": "nM"}
    ]},
    {"smiles": "O=C(COc1ccc(-c2cc3ccccc3[nH]2)cc1)NNc1ccccc1", "values": [
      {"measurement": "IC50", "setting": "MCF7", "result": 28, "unit": "nM"}
    ]},
    {"smiles": "NS(=O)(=O)c1ccc(NC(=O)COc2ccc(-c3cc4ccccc4[nH]3)cc2)cc1", "values": [
      {"measurement": "IC50", "setting": "MCF7", "result": 24.2, "unit": "nM"}
    ]},
    {"smiles": "O=Cc1c(-c2ccc(O)cc2)[nH]c2ccccc12", "values": [
      {"measurement": "IC50", "setting": "MCF7", "result": 9, "unit": "nM"},
      {"measurement": "IC50", "setting": "MDA-MB-231", "result": 42.2, "unit": "nM"}
    ]},
    {"smiles": "O=C1NC(=O)C(=Cc2c(-c3ccc(O)cc3)[nH]c3ccccc23)C(=O)N1", "values": [
      {"measurement": "IC50", "setting": "MCF7", "result": 41.8, "unit": "nM"}
    ]},
    {"smiles": "CN/N=C/c1c(-c2ccc(O)cc2)[nH]c2ccccc12", "values": [
      {"measurement": "IC50", "setting": "MCF7", "result": 17.7, "unit": "nM"},
      {"measurement": "IC50", "setting": "MDA-MB-231", "result": 47.5, "unit": "nM"}
    ]}
  ]
}
